ChEMBL document CHEMBL1148788 (J Med Chem, 2007)
Several values for one entry are separate records, joined by “and”; a condition that tells them apart may be missing. Equal values may be shown once. Activity calls are given as the source filed them. The calls are words filed in the database; no cut-off is given here.

Tests used:
[1] = Displacement of [3H]methyllycaconitine from chimeric alpha7nAChR R79A mutant/5HT3A receptor R79A mutant in tsA201 cells; assay type: cell-based, Homo sapiens
Summary of the method: (§1)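 tsA-201 cells transiently transfected with 4 µg WT or mutant α7/5-HT3A chimera and assayed 2 days later. Membranes washed twice at 50000g in 50 mM Tris-HCl pH 7.2. Incubated with 0.5 nM [3H]MLA and compound for 2.5 h at room temperature with shaking; nonspecific binding with 5 mM (S)-nicotine. PEI-soaked GF/C filtration, scintillation counting. Ki derived; duplicate, 3–7 experiments.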

[2] = Displacement of [3H]methyllycaconitine from chimeric alpha-7nAChR Y168A mutant/5HT3A receptor in tsA201 cells; assay type: cell-based, Homo sapiens; summary of the method: as §1
[3] = Antagonist activity at human alpha-7 nAChR Y188A mutant coexpressed with human Ric3 in tsA201 cells by FMP assay; assay type: functional, cell-based
[4] = biological target: T1, Neuronal acetylcholine receptor; alpha3/beta4 (Rattus norvegicus, UniProt P04757+P12392); assay: Displacement of [3H]epibatidine from recombinant rat alpha-3-beta-4 nAChr in HEK293 cell line; assay type: cell-based
[5] = biological target: T2, Glycine receptor subunit alpha-1 (Homo sapiens, UniProt P23415); assay: Antagonist activity at human glycine alpha-1 receptor in HEK293 cells by FMP assay; assay type: functional, cell-based
T2 sequence (P23415 whole entry): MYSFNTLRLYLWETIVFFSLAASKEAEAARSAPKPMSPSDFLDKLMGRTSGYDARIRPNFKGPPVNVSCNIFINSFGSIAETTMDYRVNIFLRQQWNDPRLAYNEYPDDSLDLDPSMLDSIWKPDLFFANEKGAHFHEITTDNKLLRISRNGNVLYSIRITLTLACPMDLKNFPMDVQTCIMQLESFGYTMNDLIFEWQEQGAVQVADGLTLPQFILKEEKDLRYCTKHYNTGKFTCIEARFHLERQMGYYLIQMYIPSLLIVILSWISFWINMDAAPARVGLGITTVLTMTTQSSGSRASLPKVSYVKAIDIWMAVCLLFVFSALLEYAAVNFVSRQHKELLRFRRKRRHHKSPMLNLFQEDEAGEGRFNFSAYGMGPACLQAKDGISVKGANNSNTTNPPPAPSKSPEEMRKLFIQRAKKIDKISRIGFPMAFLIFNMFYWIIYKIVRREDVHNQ

[6] = Displacement of [3H]methyllycaconitine from chimeric alpha7nAChR Y195A mutant/5HT3A receptor in tsA201 cells; assay type: cell-based, Homo sapiens; summary of the method: as §1
tsA201 [7] = assay: Displacement of [3H]methyllycaconitine from chimeric alpha-7nAChR Y188A mutant/5-HT3A receptor in tsA201 cells; assay type: cell-based; details: Homo sapiens; summary of the method: as §1
tsA201 [8] = assay: Displacement of [3H]methyllycaconitine from chimeric alpha-7nAChR W149Y mutant/5HT3A receptor W149Y mutant in tsA201 cells; assay type: cell-based; details: Homo sapiens; summary of the method: as §1
[9] = biological target: T3, Neuronal acetylcholine receptor subunit alpha-7 (Homo sapiens, UniProt P36544); assay: Displacement of [3H]methyllycaconitine from human alpha-7 in tsA201 cells coexpressed with 5HT3A receptor; assay type: cell-based
Target sequence in this assay (P36544 whole entry): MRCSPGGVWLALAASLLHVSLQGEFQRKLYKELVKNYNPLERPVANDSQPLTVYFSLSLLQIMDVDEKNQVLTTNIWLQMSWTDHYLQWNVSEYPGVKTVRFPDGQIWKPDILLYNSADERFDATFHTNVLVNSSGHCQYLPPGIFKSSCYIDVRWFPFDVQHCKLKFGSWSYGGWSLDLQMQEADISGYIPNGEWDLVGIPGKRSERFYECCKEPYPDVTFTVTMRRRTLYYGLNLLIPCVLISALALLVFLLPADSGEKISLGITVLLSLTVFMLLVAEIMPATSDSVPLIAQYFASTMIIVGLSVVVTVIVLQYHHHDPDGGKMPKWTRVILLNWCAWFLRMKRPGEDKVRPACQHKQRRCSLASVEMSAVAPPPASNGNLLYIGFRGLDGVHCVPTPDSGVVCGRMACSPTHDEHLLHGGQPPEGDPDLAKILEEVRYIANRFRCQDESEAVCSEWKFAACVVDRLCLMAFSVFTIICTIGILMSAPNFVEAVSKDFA

[10] = biological target: T1, Neuronal acetylcholine receptor; alpha3/beta4; assay: Antagonist activity at rat alpha3beta4 nAChR expressed in HEK293 cells by FMP assay; assay type: functional, cell-based, Homo sapiens; details: read-out: IC50
[11] = biological target: T3, Neuronal acetylcholine receptor subunit alpha-7; assay: Antagonist activity at human alpha-7 nAChR in tsA201 cells coexpressed with Ric3 by FMP assay; assay type: functional, cell-based
Target sequence in this assay (P36544 whole entry): as above

cells = assay type: functional, cell-based; details: Homo sapiens, HEK293
[12] = biological target: T3, Neuronal acetylcholine receptor subunit alpha-7; assay: Displacement of [3H]methyllycaconitine from alpha7 nAChR in tsA201 cells co-expressed with Ric3; assay type: cell-based
Target sequence in this assay (P36544 whole entry): as above

[13] = Displacement of [3H]methyllycaconitine from chimeric alpha7nAChR W55Y mutant/5HT3A receptor in tsA201 cells; assay type: cell-based, Homo sapiens; summary of the method: as §1
[14] = Displacement of [3H]methyllycaconitine from chimeric alpha-7nAChR S148A mutant /5HT3A receptor in tsA201 cells; assay type: cell-based, Homo sapiens; summary of the method: as §1
[15] = Displacement of [3H]methyllycaconitine from chimeric alpha-7nAChR Y195F mutant/5HT3A receptor in tsA201 cells; assay type: cell-based, Homo sapiens; summary of the method: as §1
[16] = Displacement of [3H]methyllycaconitine from chimeric alpha-7nAChR N107A mutant/5HT3A receptor in tsA201 cells; assay type: cell-based, Homo sapiens; summary of the method: as §1
[17] = Antagonist activity at human alpha7nAChR Y93A mutant co-expressed with human Ric3 in tsA201 cells by FMP assay; assay type: functional, cell-based
[18] = Antagonist activity at human alpha-7 nAChR Y195A mutant coexpressed with human Ric3 in tsA201 cells by FMP assay; assay type: functional, cell-based
[19] = Displacement of [3H]methyllycaconitine from chimeric alpha-7nAChR W55A mutant /5HT3A receptor in tsA201 cells; assay type: cell-based, Homo sapiens; summary of the method: as §1
[20] = biological target: T4, 5-hydroxytryptamine receptor 3A (Homo sapiens, UniProt P46098); assay: Displacement of [3H]GR65630 from human 5HT3A receptor in HEK293 cells; assay type: cell-based
T4 sequence (P46098 whole entry): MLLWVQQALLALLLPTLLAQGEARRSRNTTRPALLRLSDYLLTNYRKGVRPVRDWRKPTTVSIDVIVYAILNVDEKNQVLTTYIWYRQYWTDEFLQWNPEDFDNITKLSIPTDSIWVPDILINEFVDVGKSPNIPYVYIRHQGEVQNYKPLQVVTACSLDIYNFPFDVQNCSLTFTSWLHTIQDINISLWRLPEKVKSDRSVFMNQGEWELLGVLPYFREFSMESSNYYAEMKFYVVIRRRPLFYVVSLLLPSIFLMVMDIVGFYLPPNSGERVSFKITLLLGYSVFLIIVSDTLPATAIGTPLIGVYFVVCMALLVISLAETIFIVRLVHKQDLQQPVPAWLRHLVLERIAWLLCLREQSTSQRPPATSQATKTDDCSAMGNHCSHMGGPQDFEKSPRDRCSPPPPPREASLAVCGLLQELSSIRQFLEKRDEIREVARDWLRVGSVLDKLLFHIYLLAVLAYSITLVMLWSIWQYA

[21] = Displacement of [3H]methyllycaconitine from chimeric alpha-7nAChR D197A mutant/5HT3A receptor in tsA201 cells; assay type: cell-based, Homo sapiens; summary of the method: as §1
tsA201 [22] = assay: Displacement of [3H]methyllycaconitine from chimeric alpha-7nAChR W55A/Y195A mutant /5HT3A receptor in tsA201 cells; assay type: cell-based; details: Homo sapiens; summary of the method: as §1
tsA201 [23] = assay: Displacement of [3H]methyllycaconitine from chimeric alpha-7nAChR Y93A mutant/5HT3A receptor in tsA201 cells; assay type: cell-based; details: Homo sapiens; summary of the method: as §1
[24] = biological target: Neuronal acetylcholine receptor; alpha4/beta4 (Rattus norvegicus, UniProt P09483+P12392); assay: Displacement of [3H]epibatidine from recombinant rat alpha-4-beta-4 nAChr in HEK293 cell line; assay type: cell-based
tsA201 [25] = assay: Displacement of [3H]methyllycaconitine from chimeric alpha-7nAChR W149A mutant/5HT3A receptor in tsA201 cells; assay type: cell-based; details: Homo sapiens; summary of the method: as §1
[26] = Displacement of [3H]methyllycaconitine from chimeric alpha-7nAChR K145R mutant /5HT3A receptor in tsA201 cells; assay type: cell-based, Homo sapiens; summary of the method: as §1
[27] = biological target: T3, Neuronal acetylcholine receptor subunit alpha-7
Target sequence in this assay (P36544 whole entry): as the sequence (P36544 whole entry) above

[28] = Displacement of [3H]methyllycaconitine from chimeric alpha7nAChR K145A mutant/5HT3A receptor in tsA201 cells; assay type: cell-based, Homo sapiens; summary of the method: as §1
[29] = biological target: T4, 5-hydroxytryptamine receptor 3A; assay: Antagonist activity at human 5HT3A receptor expressed in HEK293 cells by FMP assay; assay type: functional, cell-based; details: read-out: IC50
[30] = biological target: Neuronal acetylcholine receptor; alpha4/beta2 (Rattus norvegicus, UniProt P09483+P12390); assay: Displacement of [3H]epibatidine from rat recombinant alpha-4-beta-2 nAChR in HEK293 cell line; assay type: cell-based
[31] = Antagonist activity at human alpha7 nAChR W149Y mutant co-expressed with human Ric3 in tsA201 cells by FMP assay; assay type: functional, cell-based
[32] = Displacement of [3H]methyllycaconitine from chimeric alpha-7nAChR S150A mutant/5HT3A receptor in tsA201 cells; assay type: cell-based, Homo sapiens; summary of the method: as §1
[33] = biological target: T3, Neuronal acetylcholine receptor subunit alpha-7; assay: Displacement of [3H]methyllycaconitine from chimeric alpha7nAChR/5HT3A in tsA201 cells; assay type: cell-based
Target sequence in this assay (P36544 23-502 limits assumed): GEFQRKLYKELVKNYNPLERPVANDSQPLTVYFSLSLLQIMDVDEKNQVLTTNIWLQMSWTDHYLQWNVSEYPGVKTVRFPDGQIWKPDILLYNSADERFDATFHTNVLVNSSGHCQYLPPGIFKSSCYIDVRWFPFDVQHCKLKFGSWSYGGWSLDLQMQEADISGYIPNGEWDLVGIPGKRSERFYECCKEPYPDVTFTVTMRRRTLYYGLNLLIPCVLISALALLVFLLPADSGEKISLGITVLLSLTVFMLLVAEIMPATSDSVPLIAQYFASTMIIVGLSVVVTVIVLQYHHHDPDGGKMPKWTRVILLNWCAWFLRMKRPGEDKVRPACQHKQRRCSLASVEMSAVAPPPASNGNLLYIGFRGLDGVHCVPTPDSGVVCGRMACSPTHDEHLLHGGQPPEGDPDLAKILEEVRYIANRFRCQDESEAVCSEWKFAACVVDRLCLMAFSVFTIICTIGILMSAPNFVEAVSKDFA

Chain of Neuronal acetylcholine receptor; alpha4/beta4 (P09483 whole entry): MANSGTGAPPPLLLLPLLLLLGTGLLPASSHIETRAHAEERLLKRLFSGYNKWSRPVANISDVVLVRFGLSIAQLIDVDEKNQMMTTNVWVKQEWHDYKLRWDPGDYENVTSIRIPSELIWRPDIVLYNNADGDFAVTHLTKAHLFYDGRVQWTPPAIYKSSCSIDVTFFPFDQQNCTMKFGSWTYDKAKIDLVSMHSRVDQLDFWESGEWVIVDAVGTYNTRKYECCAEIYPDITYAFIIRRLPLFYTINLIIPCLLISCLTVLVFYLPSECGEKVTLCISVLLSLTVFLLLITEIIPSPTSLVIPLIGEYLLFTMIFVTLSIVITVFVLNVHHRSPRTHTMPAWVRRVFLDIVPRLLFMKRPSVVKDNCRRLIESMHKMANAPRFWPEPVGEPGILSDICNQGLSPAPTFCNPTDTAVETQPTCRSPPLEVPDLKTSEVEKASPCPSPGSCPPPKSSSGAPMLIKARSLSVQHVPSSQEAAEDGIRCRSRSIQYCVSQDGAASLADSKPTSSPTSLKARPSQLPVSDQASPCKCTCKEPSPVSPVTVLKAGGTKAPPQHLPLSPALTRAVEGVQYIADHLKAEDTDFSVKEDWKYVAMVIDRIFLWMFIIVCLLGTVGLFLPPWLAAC
Chain of Neuronal acetylcholine receptor; alpha4/beta4 (P12392 whole entry): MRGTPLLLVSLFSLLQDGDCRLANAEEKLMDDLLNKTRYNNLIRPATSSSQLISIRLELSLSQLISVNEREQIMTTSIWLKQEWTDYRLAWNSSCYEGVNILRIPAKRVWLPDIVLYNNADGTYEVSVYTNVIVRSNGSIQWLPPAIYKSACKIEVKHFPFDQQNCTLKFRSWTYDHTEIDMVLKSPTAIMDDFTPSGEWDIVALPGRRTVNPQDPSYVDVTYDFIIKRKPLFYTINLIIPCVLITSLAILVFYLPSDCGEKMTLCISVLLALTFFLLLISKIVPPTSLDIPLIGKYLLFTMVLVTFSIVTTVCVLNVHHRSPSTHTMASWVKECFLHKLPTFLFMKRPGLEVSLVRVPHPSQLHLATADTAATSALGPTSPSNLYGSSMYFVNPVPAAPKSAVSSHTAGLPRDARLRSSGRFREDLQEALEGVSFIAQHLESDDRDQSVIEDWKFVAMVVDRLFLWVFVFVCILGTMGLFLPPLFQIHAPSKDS
Chain of Neuronal acetylcholine receptor; alpha4/beta2 (P09483 whole entry): as the sequence (P09483 whole entry) above
Chain of Neuronal acetylcholine receptor; alpha4/beta2 (P12390 whole entry): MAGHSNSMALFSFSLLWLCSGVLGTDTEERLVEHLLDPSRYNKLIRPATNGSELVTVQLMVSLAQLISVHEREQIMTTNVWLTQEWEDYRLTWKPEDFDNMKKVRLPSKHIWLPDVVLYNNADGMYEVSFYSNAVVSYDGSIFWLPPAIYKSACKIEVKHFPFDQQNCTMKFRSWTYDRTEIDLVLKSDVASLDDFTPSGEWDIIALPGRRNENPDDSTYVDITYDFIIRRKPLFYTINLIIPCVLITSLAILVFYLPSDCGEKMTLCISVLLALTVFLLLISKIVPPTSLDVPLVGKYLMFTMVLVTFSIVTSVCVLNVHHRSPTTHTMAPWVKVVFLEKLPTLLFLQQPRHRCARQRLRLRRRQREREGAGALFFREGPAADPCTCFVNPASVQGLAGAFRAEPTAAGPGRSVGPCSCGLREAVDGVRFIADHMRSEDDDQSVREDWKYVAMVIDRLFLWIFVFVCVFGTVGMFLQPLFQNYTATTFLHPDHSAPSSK
T1 sequence (P04757 whole entry): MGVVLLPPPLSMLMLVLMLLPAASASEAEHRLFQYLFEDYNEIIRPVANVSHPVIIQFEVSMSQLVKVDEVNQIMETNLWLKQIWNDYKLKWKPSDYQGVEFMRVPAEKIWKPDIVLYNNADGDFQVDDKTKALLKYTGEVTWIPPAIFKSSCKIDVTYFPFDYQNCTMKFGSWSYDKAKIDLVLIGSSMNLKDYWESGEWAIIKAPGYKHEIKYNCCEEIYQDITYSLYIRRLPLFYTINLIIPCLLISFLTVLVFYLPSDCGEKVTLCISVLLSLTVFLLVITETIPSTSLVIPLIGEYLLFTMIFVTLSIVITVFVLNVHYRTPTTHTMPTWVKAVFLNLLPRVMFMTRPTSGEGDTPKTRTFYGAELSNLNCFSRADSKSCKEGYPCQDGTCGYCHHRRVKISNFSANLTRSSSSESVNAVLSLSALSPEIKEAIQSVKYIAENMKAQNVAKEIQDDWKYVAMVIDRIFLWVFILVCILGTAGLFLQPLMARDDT
T1 sequence (P12392 whole entry): as the sequence (P12392 whole entry) above

Compound: C[N+]12CC[C@@H]3[C@@H]4/C(=C\N5c6ccccc6[C@@]67CC[N+]8(C)CC9=CCO[C@H]([C@@H]([C@H]56)[C@H]9C[C@@H]78)N4c4ccccc4)[C@@H](C[C@@H]31)/C(=C\CO)C2.[I-].[I-] (stereo partly drawn)
- Ki [1]: 1400 nM
- pKi [1]: 5.86
- Ki [2]: 1300 nM
- pKi [2]: 5.89
- IC50 ([3]; read-out: IC50): 4700 nM
- IC50 ([3]; read-out: pIC50 (converted)): 4680 nM
- Ki [4]: 30000 nM
- IC50 [5]: > 100000 nM
- pIC50 ([5]; hek293): < 4
- Ki [6]: 6200 nM
- pKi [6]: 5.21
- Activity (tsA201 [7]): inactive
- Activity (tsA201 [8]): inactive
- Ki ([9]; read-out: Ki): 980 nM
- Ki ([9]; read-out: pKi (converted)): 1000 nM
- IC50 [10]: 30000 nM
- IC50 ([11]; read-out: IC50): 2100 nM
- IC50 ([11]; read-out: pIC50 (converted)): 2090 nM
- IC50 (cells; read-out: IC50): > 100000 nM
- IC50 (cells; read-out: pIC50 (converted)): > 100000 nM
- Ki ([12]; read-out: Ki): 620 nM
- Ki ([12]; read-out: pKi (converted)): 631 nM
- Ki [13]: 690 nM
- pKi [13]: 6.16
- Ki [14]: 1000 nM
- pKi [14]: 5.98
- Ki [15]: 1300 nM
- pKi [15]: 5.9
- Ki [16]: 1300 nM
- pKi [16]: 5.87
- IC50 ([17]; read-out: IC50): 6600 nM
- IC50 ([17]; read-out: pIC50 (converted)): 6610 nM
- IC50 ([18]; read-out: IC50): 7100 nM
- IC50 ([18]; read-out: pIC50 (converted)): 7080 nM
- Ki [19]: 3100 nM
- pKi [19]: 5.51
- Ki [20]: 5900 nM
- Ki [21]: 2200 nM
- pKi [21]: 5.66
- Activity (tsA201 [22]): inactive
- Activity (tsA201 [23]): inactive
- Ki [24]: > 100000 nM
- pKi ([24]; hek293): < 4
- Activity (tsA201 [25]): inactive
- Ki [26]: 740 nM
- pKi [26]: 6.13
- IC50 [27]: 1400 nM and 1380 nM
- Ki [28]: 890 nM
- pKi [28]: 6.05
- IC50 [29]: 4200 nM
- pKi ([30]; hek293): < 4
- Ki ([30]; read-out: Ki): > 100000 nM
- IC50 ([31]; read-out: IC50): 8900 nM
- IC50 ([31]; read-out: pIC50 (converted)): 8910 nM
- Ki [32]: 720 nM
- pKi [32]: 6.14
- Ki [33]: 970 nM
- pKi [33]: 6.01
